From ChEMBL document CHEMBL4138082 (Eur J Med Chem, 2017)
Active and inactive are the calls of the source. The rule behind the calls is not given here.

Columns and labels:
[1] = Selectivity index, ratio of IC50 for human L02 cells to IC50 for human HepG2 cells; type: toxicity; conditions: L02 cells and HepG2 cells, read-out: Ratio IC50
How it was run: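 MTT assay: cells grown 24 h at 37 °C, 5% CO2, then exposed 72 h; MTT (5 mg/mL) added for 4 h, formazan dissolved in DMSO, OD read at 570 nm. Vehicle 0.1% DMSO. Three independent experiments.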

HepG2 [2] = test: Cell cycle arrest in human HepG2 cells assessed as G1 phase accumulation at 0.25 uM after 48 hrs by propidium iodide staining based flow cytometry (reference value: 32.74%); type: functional
How it was run: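 HepG-2 cells were plated and grown 24 h at 37 °C, then treated 48 h at 0, 0.0625, 0.125 or 0.25 µM, with 0.1% DMSO as control. Cells were fixed overnight in 70% ethanol at 4 °C, treated with RNase A and stained with propidium iodide. DNA content was measured by flow cytometry to give cell-cycle phase distribution.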

HepG2 [3] = test: Cell cycle arrest in human HepG2 cells assessed as S phase accumulation at 0.125 uM after 48 hrs in presence of hemoglobin by propidium iodide staining based flow cytometry (reference value: 36.40%); type: functional
HepG2 [4] = test: Induction of apoptosis in human HepG2 cells assessed as chromatin condensation at 0.0625 to 0.25 uM measured after 48 hrs by Hoechst 33258 staining based fluorescent microscopic analysis; type: functional, cell-based
How it was run: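 After 48 h exposure to 0.0625, 0.125 or 0.25 µM, or to 0.1% DMSO vehicle, HepG-2 cells were stained with Hoechst 33258. Nuclear morphology, including chromatin condensation and fragmentation, was inspected by fluorescence microscopy.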

HepG2 [5] = test: Induction of apoptosis in human HepG2 cells assessed as necrotic cells at 0.0625 uM after 48 hrs by Annexin V-APC/7-AAD staining based flow cytometry (reference value: 2.40%); type: functional
HepG2 [6] = test: Induction of apoptosis in human HepG2 cells assessed as early apoptotic cells at 0.125 uM after 48 hrs in presence of hemoglobin by Annexin V-APC/7-AAD staining based flow cytometry (reference value: 3.18%); type: functional
HepG2 [7] = test: Induction of apoptosis in human HepG2 cells assessed as early apoptotic cells at 0.25 uM after 48 hrs in presence of hemoglobin by Annexin V-APC/7-AAD staining based flow cytometry (reference value: 3.18%); type: functional
HepG2 [8] = test: Downregulation of Bcl-2 level in human HepG2 cells up to 0.25 uM after 48 hrs by Western blot method; type: functional, cell-based
How it was run: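 HepG-2 cells were exposed 48 h to 0, 0.0625, 0.125 or 0.25 µM and lysed on ice for 20 min. Equal protein loads were run on 12% SDS-PAGE and transferred to PVDF. Membranes were probed overnight at 4 °C with primary antibodies, then with HRP-conjugated secondaries, and detected by ECL chemiluminescence.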

**Q.** With `C[C@H]1CCC/C=C/[C@@H]2C[C@H](OC(=O)CCCC(=O)OCCOc3no[n+]([O-])c3S(=O)(=O)c3ccccc3)C[C@H]2[C@H](OC(=O)CCCC(=O)OCCOc2no[n+]([O-])c2S(=O)(=O)c2ccccc2)/C=C/C(=O)O1` as the compound, how does the selectivity ratio [1] read?
**A.** The selectivity ratio was 33.

**Q.** What about the Activity (HepG2 [2]) of the same compound?
**A.** Its Activity is 25.17%.

**Q.** What about the Activity (HepG2 [3]) of the same compound?
**A.** The Activity was 30.54%.

**Q.** And the Activity (HepG2 [4])?
**A.** Its Activity is “Active”.

**Q.** What about the Activity (HepG2 [5]) of the same compound?
**A.** Its Activity is 3%.

**Q.** What about the Activity (HepG2 [6]) of the same compound?
**A.** Its Activity is 3.49%.

**Q.** What about the Activity (HepG2 [7]) of the same compound?
**A.** The Activity was 8.7%.

**Q.** And the Activity (HepG2 [8])?
**A.** The Activity was “Active”.
